# From PubChem BioAssay
# RGS4 pot: potentiators or activators of RGS4; HEK293 M3R/inducible RGS4, carbachol calcium flux Fluo4; stronger effect = lower value; B-score at 10 µM; 310,000 compounds, 0.92% hits; AID 463111;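 active = B-score of the integrated calcium signal more than 4 SD below the library mean, with starting fluorescence not abnormally high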;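 note: negative B-score means reduced calcium response which marks RGS4 activation or potentiation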
#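 Material: Inducible-RGS4 HEK293 cells carrying M3 receptor; also added: carbachol at ECmax as muscarinic agonist stimulus; incubation: compound preincubation 20 min at room temperature before agonist; signal: Fluo4-AM (2 µM) calcium-flux fluorescence, kinetic read; measure: integrated calcium ratio converted to B score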
# MrgX1 PAM: allosterically activates human MrgX1 receptor signaling; 310,000 compounds, 0.63% hits; B-score at 10 µM; MrgX1-HEK293, Fluo-4 calcium flux, FDSS; stronger effect = higher value; AID 588675; Q96LB2;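 active = plate-corrected calcium response at least 3 library SD above typical, normal starting fluorescence, not activating the receptor alone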;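 note: compound read alongside a low EC10 to EC30 dose of BAM8-22 agonist; peak minus trough fluorescence over baseline measured at the second addition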
# Target sequence (Q96LB2 whole entry, looked up): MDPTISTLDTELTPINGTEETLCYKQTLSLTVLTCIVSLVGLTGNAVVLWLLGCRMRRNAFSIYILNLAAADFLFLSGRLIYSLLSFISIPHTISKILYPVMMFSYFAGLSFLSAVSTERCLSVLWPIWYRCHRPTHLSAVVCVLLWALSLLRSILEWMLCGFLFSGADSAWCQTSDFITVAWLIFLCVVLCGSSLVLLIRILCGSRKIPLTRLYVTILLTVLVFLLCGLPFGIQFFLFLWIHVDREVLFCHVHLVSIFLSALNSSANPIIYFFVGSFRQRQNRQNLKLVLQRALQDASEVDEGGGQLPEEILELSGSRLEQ
# RGS4 block: inhibitors of human RGS4 | HEK293 M3R/RGS4 inducible, Fluo-4 calcium flux; stronger effect = higher value; triggered by carbachol at its EC20 | 310,000 compounds, 0.45% hits | B-score at 10 µM;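 active = B-score, a plate-corrected calcium signal, over three deviations above library mean, with baseline fluorescence within five deviations of library mean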;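 note: RGS4 expression induced by doxycycline in cells with stable M3 receptor; B-score is computed from the integrated fluorescence ratio over baseline after carbachol; higher B-score means a larger calcium signal and so more RGS4 inhibition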
# Kir21 block: inhibitors of mouse Kir2.1 inward-rectifier potassium channel. P35561. HEK293-Kir2.1, FluxOR thallium flux fluorescence; stronger effect = lower value. B-score at 10 µM. 310,000 compounds, 0.85% hits. AID 1672;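 active = fluorescence ratio B-score at or below minus 3 SD of library scores, with starting-brightness B-score within 2 SD, cut at about -4.2 in these data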;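 note: channel flux triggered by added potassium and thallium sulfate stimulus; B-score of peak minus minimum fluorescence over baseline after thallium stimulus; more negative B-score means stronger Kir2.1 block with less thallium influx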
# MrgX1 antag: human MrgX1 receptor antagonism, primary screen; MRGX1-HEK293 calcium flux, Fluo-4, BAM8-22 antagonism; stronger effect = lower value; B-score at 10 µM; 310,000 compounds, 1.3% hits;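 active = calcium-response B-score plate-corrected more than 3 library SD below zero, starting fluorescence within 5 deviations, no agonist response on first addition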;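 note: peak minus trough fluorescence over baseline after final BAM8-22 challenge near maximal dose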
# MrgX1 agonist: agonists of human MrgX1 receptor. MrgX1-HEK293 cells, Fluo-4 calcium fluorescence, agonist mode; stronger effect = higher value. B-score at 10 µM. 310,000 compounds, 0.44% hits. AID 588627;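 active = calcium response B-score plate-corrected fluorescence ratio at least 3 library SD, with starting fluorescence B-score inside 5 SD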
#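 Material: MrgX1-expressing HEK293 cells; input: 15,000 cells per well; doses: test compound given as first of three sequential additions; schedule: overnight plating before 1 h dye loading; technique: Fluo-4 NW calcium-flux fluorescence, kinetic read; evaluation: baseline-normalised fluorescence change ratio, B-scored; control set: plate-wise positive and negative controls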
# RGS4 act valid: confirmation of RGS4 activators | 1,100 compounds, 89% hits | inhibition, % at 10 µM | shares compounds with RGS4 pot | HEK293 M3R/RGS4 inducible, carbachol calcium flux Fluo4;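 active = inhibition above 3 SD of the buffer control wells, cut at about 41% in these data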;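 note: signal is the integrated peak-minus-minimum Fluo4 fluorescence over baseline ratio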
# M3R Ca counter: counter-screen for RGS4 activators: effect in non-induced cells | shares compounds with RGS4 pot | HEK293 M3R non-induced RGS4, Fluo4 calcium flux; after carbachol challenge at its EC90 | inhibition, % at 10 µM | 1,100 compounds, 82% hits | AID 602283;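 active = inhibition exceeding 3 SD of buffer-only control wells, cut at about 26% in these data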;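 note: percent drop in integrated peak-minus-baseline over baseline Fluo4 ratio after carbachol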
# * hit, by the source's call; i = inactive; x = no result given. Rows were chosen to be rich in hits. Some 4.1% of all compounds tested hit in one or more screens of this group.
SMILES,RGS4 pot,MrgX1 PAM,RGS4 block,Kir21 block,MrgX1 antag,MrgX1 agonist,RGS4 act valid,M3R Ca counter
COc1ccc(NC(=O)CN(C)C(=O)c2cc(-c3ccccc3)nc3ccccc23)cc1,-8.4*,i,i,-1.2,i,i,48*,0
COC(=O)C(O)(CC(=O)Nc1ccc(Cl)cc1F)C(F)(F)F (stereo unspecified),i,i,i,1.9,i,i,x,x
N#C/C(=C\c1ccccc1)C(=O)NC1CC1,i,i,i,0.61,i,i,x,x
O=C(Nc1ccc(N2CCN(c3ncccc3C(F)(F)F)CC2)nc1)c1cccs1,-7.8*,i,i,-0.84,i,i,92*,96*
Cc1nn(-c2ccccc2)c(C)c1NC(=O)COC(=O)c1ccc(O)cc1O,-10*,i,i,-0.48,i,i,52*,0
CCOC(=O)Cn1c(-c2ccccc2)cc(SC)c(C#N)c1=O,-9.2*,i,i,0.87,i,i,90*,79*
CCOc1ccc2nc(NC(=O)C3(C)CC3(Br)Br)sc2c1 (stereo unspecified),-8.1*,i,i,-0.17,i,i,68*,84*
COc1ccc(CCNC(=O)c2cccc3c2C(=O)N(C2CCCCC2)C3)cc1OC,-8.1*,i,i,-0.25,i,i,64*,0
CCOC(=O)C1CCCN(Cc2cc(=O)oc3cc(C)c(C)cc23)C1 (stereo unspecified),i,i,i,-2.7,i,i,x,x
CN(C)CCOC(C1CCCCC1)C1CCCCC1,-9.1*,i,i,-4.6*,i,i,90*,68*
N#Cc1c(NCCN)nc(-c2ccco2)c2c1CCCC2,i,i,i,-1.5,i,i,x,x
COc1ccc(C(=O)NNC(=S)Nc2ccccc2)cc1,i,i,i,1.3,i,i,x,x
CSc1nccc(Oc2cncc(Cl)c2)n1,i,i,i,-0.04,i,i,x,x
O=C(Nc1ccc2oc(-c3cccc4ccccc34)nc2c1)c1ncn[nH]1,i,i,i,-0.21,i,i,x,x
CN(Cc1ccc(F)cc1)C(=O)c1cccc(S(=O)(=O)N2CCN(c3ccc(F)cc3)CC2)c1,-7.6*,i,i,-0.01,i,i,40*,84*
O=c1[nH]c(N/N=C\c2ccc3c(c2)OCO3)nc2ccccc12,i,i,i,0.32,i,i,x,x
CCOc1ccccc1NC(=O)C1C2CCC3C(CCC21)C3(Cl)Cl (stereo unspecified),-7.9*,i,i,-0.87,i,i,0,0
COc1ccc(-c2csc3ncnc(N4CCN(c5ccccc5)CC4)c23)cc1,-8.3*,i,i,0.13,i,i,88*,84*
Cc1cc(N2CCCC2)nc2c(C)cccc12,i,i,i,1.2,i,i,x,x
CCCCn1c2ccccc2c2nnc(SCCN3CCCCC3)nc21,-8.5*,x,i,0.03,x,x,92*,78*
COc1ccc(-c2cn[nH]c2-c2ccc(OCc3ccccc3)cc2O)cc1,-9.7*,i,i,0.72,i,i,0,0
CCOC(=O)c1cc2sc(C)cc2n1CCCN1C(=O)c2ccccc2C1=O,-7.8*,i,i,0.06,i,i,90*,42*
O=C1C2C3C=CC(C3=C3CCCCC3)C2C(=O)N1c1ccccc1 (stereo unspecified),i,i,i,1.5,i,i,x,x
Cn1c(SCCN2CCCC2)nnc1C1CCN(S(=O)(=O)c2ccc(F)cc2)CC1,-7.8*,i,i,0.53,i,i,50*,0
CCOC(=O)CNC(=O)Cc1ccc(Cl)cc1,i,i,i,0.72,i,i,x,x
